ChEMBL document CHEMBL3808298, “The combination of quinazoline and chalcone moieties leads to novel potent heterodimeric modulators of breast cancer resistance protein (BCRP/ABCG2)” (Eur J Med Chem, 2016)
Active and inactive are the calls of the source. The rule behind the calls is not given here.

Key:
[1] = biological target: T1, Broad substrate specificity ATP-binding cassette transporter ABCG2 (Homo sapiens, UniProt Q9UNQ0); assay: Inhibition of human C-terminal GFP-tagged ABCG2 expressed in MDCK2 cells using pheophorbide A as substrate preincubated for 20 mins followed by substrate addition measured after 120 mins by flow cytometry; type: cell-based, MDCK-II
T1 sequence (Q9UNQ0 whole entry): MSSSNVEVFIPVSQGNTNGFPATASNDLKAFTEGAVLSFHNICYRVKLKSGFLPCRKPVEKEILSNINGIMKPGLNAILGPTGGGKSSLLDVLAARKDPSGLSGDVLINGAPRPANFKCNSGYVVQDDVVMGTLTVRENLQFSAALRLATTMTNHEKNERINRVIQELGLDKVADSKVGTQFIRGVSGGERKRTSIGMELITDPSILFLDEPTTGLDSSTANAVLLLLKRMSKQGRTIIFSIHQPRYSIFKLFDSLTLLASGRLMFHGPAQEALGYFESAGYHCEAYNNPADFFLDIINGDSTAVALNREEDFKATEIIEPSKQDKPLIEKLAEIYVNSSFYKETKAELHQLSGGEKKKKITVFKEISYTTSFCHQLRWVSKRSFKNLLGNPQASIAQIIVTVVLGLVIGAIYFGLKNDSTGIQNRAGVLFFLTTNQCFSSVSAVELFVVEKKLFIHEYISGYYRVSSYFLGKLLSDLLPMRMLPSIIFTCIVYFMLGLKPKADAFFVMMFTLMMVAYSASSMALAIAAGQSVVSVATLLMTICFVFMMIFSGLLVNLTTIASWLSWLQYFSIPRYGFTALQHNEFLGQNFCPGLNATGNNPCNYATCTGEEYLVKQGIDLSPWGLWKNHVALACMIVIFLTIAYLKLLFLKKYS
Summary of the method: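 MDCK II BCRP cells, about 45,000/well in KHB, preincubated with compound for 20 min at 37 °C, 5% CO2. Pheophorbide A added (5 µM solution), then 120 min to steady state. Flow cytometry: excitation 488 nm, emission >670 nm (FL3); GFP in FL1. IC50 from 4-parameter logistic fit; duplicates.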

[2] = biological target: ATP-dependent translocase ABCB1 (Homo sapiens, UniProt P08183); assay: Inhibition of ABCB1 in human A2780/ADR cells incubated for 30 mins measured up to 3600 secs with time intervals of 60 secs by calcein accumulation assay; type: cell-based
[3] = Cytotoxicity against MDCK2 cells expressing human C-terminal GFP-tagged ABCG2 assessed as reduction in cell viability at 10 uM after 72 hrs by MTT assay; type: ADME, cell-based, Canis lupus familiaris; details: dog, mdck-ii
[4] = Cytotoxicity against MDCK2 cells assessed as reduction in cell viability at 10 uM after 72 hrs by MTT assay; type: cell-based, Canis lupus familiaris; details: dog, mdck-ii
[5] = biological target: T1, Broad substrate specificity ATP-binding cassette transporter ABCG2; assay: Inhibition of vanadate-sensitive ATPase activity of recombinant human ABCG2 expressed in baculovirus infected Sf9 cell membrane assessed as decrease in inorganic phosphate production at 1 uM after 20 mins by colorimetry; details: sf9, 20 min
Summary of the method: (§1)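 Sf9 membranes from cells infected with baculovirus carrying human wild-type ABCG2, cholesterol-loaded; protein by BCA. Buffer: 40 mM MOPS-Tris pH 7.0, 50 mM KCl, 2 mM DTT, 500 µM EGTA-Tris, 5 mM azide, 1 mM ouabain, 10 µg protein. Reaction started with 3.3 mM MgATP, 20 min at 37 °C. Basal activity with 1 mM orthovanadate; 1 µM quercetin and 1 µM Ko143 as references. Pi by molybdate/ascorbate at 880 nm against K2HPO4 standard; triplicates.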

[6] = Cytotoxicity against MDCK2 cells assessed as reduction in cell viability after 72 hrs by MTT assay; type: cell-based, Canis lupus familiaris, MDCK-II; details: dog
Summary of the method: (§2)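 Seeding 3 x 10³ cells/well, 6 h attachment at 37 °C, 5% CO2, then compound for 72 h. Controls: 10% DMSO (positive), medium (negative). MTT 5 mg/ml stock for 1 h; formazan in DMSO; A570, background 690 nm. Normalized to control; GI50 from variable-slope sigmoidal fit.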

[7] = Cytotoxicity against MDCK2 cells expressing human C-terminal GFP-tagged ABCG2 assessed as reduction in cell viability after 72 hrs by MTT assay; type: ADME, cell-based, Canis lupus familiaris, MDCK-II; details: dog; summary of the method: as §2
ABCG2 = assay: Therapeutic ratio of GI50 for MDCK2 cells expressing human C-terminal GFP-tagged ABCG2 to IC50 for human C-terminal GFP-tagged ABCG2 expressed in MDCK2 cells; type: ADME, cell-based; details: dog, read-out: TI
Summary of the method: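 Ratio of GI50 from a 72 h MTT assay in MDCK II BCRP cells to IC50 from the pheophorbide A assay in the same cells.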

ABCB1 (P-glycoprotein) [8] = biological target: ABCB1 (P-glycoprotein) (Homo sapiens, UniProt P08183); assay: Inhibition of ABCB1 in human A2780/ADR cells at 10 uM incubated for 30 mins measured up to 3600 secs with time intervals of 60 secs by calcein accumulation assay relative to cyclosporine A; type: cell-based; details: probe calcein, read-out: Imax
Summary of the method: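 A2780adr cells, about 30,000/well, preincubated with compound for 30 min. Calcein AM then added (1.25 µM solution); fluorescence (ex 485/em 520 nm) read every 60 s to 3600 s at 37 °C. […] IC50 by four-parameter logistic fit, variable slope.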

[9] = Cytotoxicity against human A2780/ADR cells overexpressing ABCB1 assessed as reduction in cell viability after 72 hrs by MTT assay; type: ADME, cell-based
Summary of the method: (§3)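 MTT assay in A2780 and ABCB1-overexpressing doxorubicin-resistant A2780adr cells; A2780adr given 1 μM doxorubicin for one passage every 10 passages. 8 x 10³ cells/well, 6 h attachment, 72 h compound exposure at 37 °C, 5% CO2. MTT 1 h, DMSO solubilization, A570 with 690 nm background. Normalized data; GI50 by variable-Hill-slope sigmoidal regression.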

[10] = Cytotoxicity against human A2780 cells assessed as reduction in cell viability after 72 hrs by MTT assay; type: cell-based; summary of the method: as §3
ABCB1 (P-glycoprotein) [11] = assay: Therapeutic ratio of GI50 for human A2780/ADR cells overexpressing ABCB1 to IC50 for ABCB1 in human A2780/ADR cells; type: ADME, cell-based; details: read-out: TI
MCF7 [12] = assay: Drug uptake in human MCF7 cells at 10 uM after 2 hrs by confocal laser scanning microscopic analysis; type: ADME, cell-based; details: mcf7, 2 h
Summary of the method: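 Parental MCF-7 cells, 1 x 10^5 seeded in dishes for 48 h to 50-60% confluence, then exposed to 10 µM compound for 2 h. Supernatant replaced with KHB; confocal imaging at 37 °C, excitation 405 nm, emission 425-475 nm.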

[13] = biological target: T1, Broad substrate specificity ATP-binding cassette transporter ABCG2; assay: Inhibition of ABCG2 in human MCF7/MX cells assessed as intracellular pheophorbide A accumulation at 10 uM after 2 hrs by confocal laser scanning microscopic analysis; type: cell-based
Summary of the method: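 MCF-7 MX cells (ABCG2-overexpressing; 0.1 µM mitoxantrone every 10 passages) incubated with pheophorbide A together with compound for 2 h. Imaged by confocal laser scanning microscopy at 37 °C after replacing the medium with KHB.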

MCF7 [14] = assay: Drug uptake in human MCF7 cells up to 60 mins by fluorescence spectroscopic analysis; type: ADME, cell-based; details: mcf7, 1 h
Summary of the method: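 Parental MCF-7 cells, 1 x 10^6 per 4.5 ml KHB, incubated with compound for varying times […]. After a KHB wash, intracellular fluorescence was read in a fluorescence spectrometer.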

[15] = biological target: T1, Broad substrate specificity ATP-binding cassette transporter ABCG2; assay: Inhibition of vanadate-sensitive ATPase activity of recombinant human ABCG2 expressed in baculovirus infected Sf9 cell membrane assessed as decrease in inorganic phosphate production up to 1 uM after 20 mins by colorimetry; details: sf9, 20 min; summary of the method: as §1
[16] = biological target: T1, Broad substrate specificity ATP-binding cassette transporter ABCG2; assay: Induction of vanadate-sensitive ATPase activity of recombinant human ABCG2 expressed in baculovirus infected Sf9 cell membrane assessed as increase in inorganic phosphate production at >1 uM after 20 mins by colorimetry; details: sf9, 20 min; summary of the method: as §1
MDCK-II = assay: Potentiation of SN-38-induced cytotoxicity in MDCK2 cells assessed as decrease in cell viability at 0.01 to 0.1 uM after 72 hrs by MTT assay; type: functional, cell-based; details: Canis lupus familiaris
Summary of the method: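 SN-38 dose-response curves in MDCK II BCRP cells (canine kidney line stably transfected with human ABCG2 C-terminally fused to GFP) and parental MDCK II wild-type cells. Modulator was present at a final 0.01 or 0.1 µM. Cells were seeded at 3 x 10³ per well, attached 6 h, then exposed 72 h. MTT was read at 570 nm minus 690 nm. Data were normalized and fitted with variable-slope sigmoidal regression.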

Sequence of ATP-dependent translocase ABCB1 (P08183 whole entry): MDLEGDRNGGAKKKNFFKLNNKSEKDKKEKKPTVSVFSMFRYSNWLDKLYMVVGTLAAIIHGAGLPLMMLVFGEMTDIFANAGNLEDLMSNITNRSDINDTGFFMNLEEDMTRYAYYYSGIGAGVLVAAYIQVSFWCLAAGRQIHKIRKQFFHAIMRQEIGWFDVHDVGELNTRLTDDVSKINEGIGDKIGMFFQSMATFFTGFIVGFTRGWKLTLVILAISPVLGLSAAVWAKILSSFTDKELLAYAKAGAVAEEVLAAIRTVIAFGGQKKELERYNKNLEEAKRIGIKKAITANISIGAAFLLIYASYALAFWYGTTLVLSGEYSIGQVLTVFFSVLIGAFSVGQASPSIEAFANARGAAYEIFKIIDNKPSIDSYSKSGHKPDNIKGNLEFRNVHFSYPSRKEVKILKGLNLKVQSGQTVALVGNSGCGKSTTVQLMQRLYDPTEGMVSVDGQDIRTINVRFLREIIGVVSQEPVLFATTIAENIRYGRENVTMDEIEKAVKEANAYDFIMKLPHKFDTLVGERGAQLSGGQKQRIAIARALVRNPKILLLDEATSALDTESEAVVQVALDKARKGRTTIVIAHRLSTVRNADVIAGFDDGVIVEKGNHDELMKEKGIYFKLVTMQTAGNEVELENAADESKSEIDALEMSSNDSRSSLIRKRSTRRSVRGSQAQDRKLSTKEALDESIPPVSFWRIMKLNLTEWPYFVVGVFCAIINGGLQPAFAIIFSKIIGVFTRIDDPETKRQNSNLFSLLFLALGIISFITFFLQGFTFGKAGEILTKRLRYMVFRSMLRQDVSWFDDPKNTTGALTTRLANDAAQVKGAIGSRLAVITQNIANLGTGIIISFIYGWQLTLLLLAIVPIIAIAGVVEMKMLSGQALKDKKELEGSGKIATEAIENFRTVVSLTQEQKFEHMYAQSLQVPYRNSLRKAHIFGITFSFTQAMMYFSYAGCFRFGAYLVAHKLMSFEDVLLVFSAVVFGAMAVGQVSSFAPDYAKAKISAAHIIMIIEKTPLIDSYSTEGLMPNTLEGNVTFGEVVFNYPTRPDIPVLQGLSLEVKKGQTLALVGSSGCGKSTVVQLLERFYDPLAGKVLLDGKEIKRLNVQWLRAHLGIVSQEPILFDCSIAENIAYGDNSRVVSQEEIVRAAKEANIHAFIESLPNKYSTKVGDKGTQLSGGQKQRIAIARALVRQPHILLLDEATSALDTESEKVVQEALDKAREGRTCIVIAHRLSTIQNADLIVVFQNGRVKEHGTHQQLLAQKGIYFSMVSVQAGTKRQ
Sequence of ABCB1 (P-glycoprotein) (Homo sapiens, UniProt P08183) (P08183 whole entry): as above

Structure (SMILES)	IC50 [1]	IC50 [2]	GI50 at 72 h [6]	GI50 at 72 h [7]	selectivity ratio (ABCG2)	other results
COc1cccc(/C=C/C(=O)c2ccc(Nc3ncnc4ccccc34)cc2)c1	680 nM	5570 nM	–	–	–	Activity [3]: Toxic; Activity [4]: Toxic
COc1ccc(/C=C/C(=O)c2cccc(Nc3ncnc4cc(OC)c(OC)cc34)c2)cc1	320 nM	4150 nM	16900 nM	12700 nM	40	inhibition (INH) [5]: Active
COc1ccc(/C=C/C(=O)c2cccc(Nc3nc(-c4ccccc4)nc4ccccc34)c2)cc1OC	460 nM	–	–	–	–	–
COc1ccc(/C=C/C(=O)c2cccc(Nc3ncnc4cc(OC)c(OC)cc34)c2)cc1OC	1710 nM	860 nM	6140 nM	11500 nM	7	inhibition (INH) [5]: Active; inhibition at 30 min, 10 µM (ABCB1 (P-glycoprotein) [8]): 68%; GI50 at 72 h [9]: 1500 nM; GI50 at 72 h [10]: 1350 nM; selectivity ratio (ABCB1 (P-glycoprotein) [11]): 2
COc1ccc(/C=C/C(=O)c2ccc(Nc3nc(-c4ccc(OC)c(OC)c4)nc4ccccc34)cc2)cc1	3130 nM	–	–	–	–	–
COc1ccc(/C=C/C(=O)c2cccc(Nc3ncnc4ccccc34)c2)cc1	890 nM	7080 nM	–	–	–	–
COc1ccc(/C=C/C(=O)c2cccc(Nc3nc(-c4ccccc4)nc4ccccc34)c2)cc1	970 nM	–	–	–	–	–
COc1ccc(/C=C/C(=O)c2ccc(Nc3ncnc4cc(OC)c(OC)cc34)cc2)cc1OC	1230 nM	–	–	–	–	inhibition (INH) [5]: Active
O=C(/C=C/c1ccccc1)c1ccc(Nc2nc(-c3ccccc3)nc3ccccc23)cc1	920 nM	–	–	–	–	–
COc1cccc(/C=C/C(=O)c2cccc(Nc3nc(-c4ccccc4)nc4ccccc34)c2)c1	680 nM	–	–	–	–	Activity [3]: Toxic; Activity [4]: Toxic
COc1ccc(/C=C/C(=O)c2ccc(Nc3ncnc4ccccc34)cc2)cc1OC	840 nM	2340 nM	–	–	–	inhibition at 30 min, 10 µM (ABCB1 (P-glycoprotein) [8]): 61%; Drug uptake (MCF7 [12]): Active; inhibition (INH) [13]: Active; Drug uptake (MCF7 [14]): Active
COc1ccc(/C=C/C(=O)c2ccc(Nc3nc(-c4ccccc4)nc4ccccc34)cc2)cc1OC	290 nM	18800 nM	3460 nM	4800 nM	17	Activity [3]: Toxic; Activity [4]: Toxic
COc1cccc(/C=C/C(=O)c2ccc(Nc3ncnc4cc(OC)c(OC)cc34)cc2)c1	390 nM	7550 nM	–	–	–	inhibition (INH) [5]: Active; inhibition (INH) [15]: Active; Activity [16]: Not Active
COc1cccc(/C=C/C(=O)c2ccc(Nc3nc(-c4ccc(OC)c(OC)c4)nc4ccccc34)cc2)c1	360 nM	14600 nM	–	–	–	–
COc1cccc(/C=C/C(=O)c2cccc(Nc3nc(-c4ccc(OC)c(OC)c4)nc4ccccc34)c2)c1	310 nM	8240 nM	65500 nM	84700 nM	273	–
COc1ccc(/C=C/C(=O)c2ccc(Nc3nc(-c4ccccc4)nc4ccccc34)cc2)cc1	3550 nM	–	–	–	–	–
COc1ccc(/C=C/C(=O)c2cccc(Nc3nc(-c4ccc(OC)c(OC)c4)nc4ccccc34)c2)cc1OC	600 nM	480 nM	12600 nM	10900 nM	18	inhibition at 30 min, 10 µM (ABCB1 (P-glycoprotein) [8]): 76%; GI50 at 72 h [9]: 1710 nM; GI50 at 72 h [10]: 1980 nM; selectivity ratio (ABCB1 (P-glycoprotein) [11]): 4
COc1ccc(/C=C/C(=O)c2cccc(Nc3nc(-c4ccc(OC)c(OC)c4)nc4ccccc34)c2)cc1	210 nM	1290 nM	10300 nM	13100 nM	62	inhibition at 30 min, 10 µM (ABCB1 (P-glycoprotein) [8]): 70%; GI50 at 72 h [9]: 3250 nM; GI50 at 72 h [10]: 4390 nM; selectivity ratio (ABCB1 (P-glycoprotein) [11]): 3
COc1ccc(-c2nc(Nc3ccc(C(=O)/C=C/c4ccccc4)cc3)c3ccccc3n2)cc1OC	1090 nM	–	–	–	–	–
COc1ccc2c3c([nH]c2c1)[C@H](CC(C)C)N1C(=O)[C@H](CCC(=O)OC(C)(C)C)NC(=O)[C@@H]1C3	–	–	10900 nM	11100 nM	–	Activity (MDCK-II): Active
COc1cccc(/C=C/C(=O)c2ccc(Nc3nc(-c4ccccc4)nc4ccccc34)cc2)c1	880 nM	32100 nM	–	–	–	Activity [3]: Toxic; Activity [4]: Toxic
COc1ccc(/C=C/C(=O)c2cccc(Nc3ncnc4ccccc34)c2)cc1OC	1300 nM	420 nM	3420 nM	5140 nM	4	inhibition at 30 min, 10 µM (ABCB1 (P-glycoprotein) [8]): 66%; GI50 at 72 h [9]: 700 nM; GI50 at 72 h [10]: 650 nM; selectivity ratio (ABCB1 (P-glycoprotein) [11]): 2
